Activity calls are given as the source filed them. No cut-off for these calls is given here.
How the values were obtained:
[1] = target: T1, Estrogen receptor (Homo sapiens) (UniProt P03372); assay: Downregulation of ERalpha expression in human MCF7 cells at 10 uM after 6 hrs by Western blot method relative to beta-actin; assay type: cell-based
T1 sequence (whole entry): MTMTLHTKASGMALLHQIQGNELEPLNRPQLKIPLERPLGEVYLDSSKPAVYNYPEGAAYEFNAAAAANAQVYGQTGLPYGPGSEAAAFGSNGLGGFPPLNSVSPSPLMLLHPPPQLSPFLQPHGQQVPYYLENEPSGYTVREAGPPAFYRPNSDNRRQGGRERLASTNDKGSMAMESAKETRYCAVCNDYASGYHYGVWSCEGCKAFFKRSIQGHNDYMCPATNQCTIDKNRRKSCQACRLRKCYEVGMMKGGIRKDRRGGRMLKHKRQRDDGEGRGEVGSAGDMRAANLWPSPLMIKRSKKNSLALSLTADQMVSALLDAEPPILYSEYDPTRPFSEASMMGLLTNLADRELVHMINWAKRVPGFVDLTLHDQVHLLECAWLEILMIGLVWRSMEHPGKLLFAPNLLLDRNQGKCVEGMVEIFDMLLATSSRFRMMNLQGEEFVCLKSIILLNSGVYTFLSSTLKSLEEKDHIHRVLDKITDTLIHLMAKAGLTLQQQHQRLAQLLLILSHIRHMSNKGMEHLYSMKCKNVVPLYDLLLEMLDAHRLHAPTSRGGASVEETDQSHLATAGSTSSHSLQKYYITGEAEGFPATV
Procedure, shortened: (§1)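 MCF-7 cells kept in DMEM with 10% FBS, kanamycin and 10 μg/mL insulin, then exposed to compounds for 6 h. Lysates made in SDS buffer (0.1 M Tris-HCl pH 8.0, 10% glycerol, 1% SDS), boiled, BCA-normalized and run on SDS-PAGE. Blots probed with anti-ERα, AR, AhR or VDR and β-actin or lamin B. Chemiluminescence quantified as target/loading-protein ratio; means ± S.E., n=3.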

[2] = target: T2, Estrogen receptor (Homo sapiens, UniProt P03372); assay: Displacement of Fluormone ES2 Green from full-length untagged human ERalpha expressed in insect cells after 2 hrs by fluorescence polarization assay
T2 sequence (P03372 whole entry): T1 sequence (whole entry)

[3] = target: T1, Estrogen receptor (Homo sapiens); assay: Downregulation of ERalpha expression in human MCF7 cells at 1 uM after 6 hrs by Western blot method relative to beta-actin; assay type: cell-based; procedure, shortened: as §1
[4] = target: T1, Estrogen receptor (Homo sapiens); assay: Downregulation of ERalpha expression in human MCF7 cells at 3 uM after 6 hrs by Western blot method relative to beta-actin; assay type: cell-based; procedure, shortened: as §1
[5] = target: T1, Estrogen receptor (Homo sapiens); assay: Displacement of Fluormone ES2 Green from full-length untagged human ERalpha expressed in insect cells at 1 uM after 2 hrs by fluorescence polarization assay
Procedure, shortened: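 Competitive fluorescence polarization binding to ERα run with a commercial kit per manufacturer's instructions. Compounds taken from 10 mM DMSO stock. mP read at 470 nm excitation and 535 nm emission. Fraction bound correlated with mP and plotted against competitor concentration.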

[6] = target: T1, Estrogen receptor (Homo sapiens); assay: Antagonist activity at GAL4-fused human ERalpha LBD expressed in HEK293 cells assessed as inhibition of 17beta-estradiol-induced transcriptional activation at 10 uM after 16 to 20 hrs by luciferase reporter gene assay relative to control; assay type: cell-based
Procedure, shortened: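 HEK293 cells grown in phenol red-free DMEM with 10% FBS at 37 °C, 5% CO2. Calcium phosphate co-transfection with GAL4-hERα LBD plasmid, MH100x4-tk-luciferase reporter and β-galactosidase normalization plasmid. Compounds added 8 h post-transfection with 0.3 nM 17β-estradiol; harvested 16–20 h later. Luciferase normalized to β-galactosidase; means of triplicate assays.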

SMILES | Activity [1] | IC50 [2] | Activity [3] | Activity [4] | inhibition [5] | inhibition [6]
CCCCOc1ccc(C(CCC)(CCC)c2ccc(O)c(C)c2)cc1C | 68% | 87 nM | 84% | 82% | – | –
CCCC(CCC)(c1ccc(O)c(C)c1)c1ccc(OCCN(C)C)c(C)c1 | 100% | 313 nM | 109% | 115% | – | –
CCCCCCOc1ccc(C(CCC)(CCC)c2ccc(O)c(C)c2)cc1C | 86% | 168 nM | 89% | 95% | – | –
CCCCCCCCOc1ccc(C(CCC)(CCC)c2ccc(O)c(C)c2)cc1C | 105% | 400 nM | 105% | 105% | – | –
CCCCCCNCCOc1ccc(C(CCC)(CCC)c2ccc(O)c(C)c2)cc1C | 112% | 78 nM | 185% | 185% | – | –
CCCCCCCCNCCOc1ccc(C(CCC)(CCC)c2ccc(O)c(C)c2)cc1C | 69% | 2.4 nM | 111% | 112% | – | –
CCCCCCCCCCCCCCCCNCCOc1ccc(C(CCC)(CCC)c2ccc(O)c(C)c2)cc1C | 70% | 20 nM | 92% | 82% | – | –
CCCC(CCC)(c1ccc(O)c(C)c1)c1ccc(OCCN)c(C)c1 | 150% | 78 nM | 145% | 154% | – | –
CCCCCCCCCCCCNCCOc1ccc(C(CCC)(CCC)c2ccc(O)c(C)c2)cc1C | 68% | 4.9 nM | 93% | 83% | – | –
CCCC(CCC)(c1ccc(O)c(C)c1)c1ccc(OCC)c(C)c1 | 87% | 40 nM | 95% | 96% | – | –
CCCC(CCC)(c1ccc(O)c(C)c1)c1ccc(O)c(C)c1 | 70% | 7.3 nM | 80% | 79% | – | –
CCCCCCCCCCOc1ccc(C(CCC)(CCC)c2ccc(O)c(C)c2)cc1C | 106% | – | 118% | 120% | inactive | –
CCCCCCCCCCCCOc1ccc(C(CCC)(CCC)c2ccc(O)c(C)c2)cc1C | 96% | – | 128% | 111% | inactive | 61%

From ChEMBL document CHEMBL4138058, “Design and synthesis of novel selective estrogen receptor degradation inducers based on the diphenylheptane skeleton” (Medchemcomm, 2017)
